Only a selection was taken, and hits are over-represented in it overall.
CHOP inh – blocks CHOP induction under ER stress; hit rate 3.8% among 220,000; AID 2732; inhibition, % at 10 µM; CHO-K1 CHOP-promoter luciferase, tunicamycin-induced, 15-18 h;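 active means compounds that reduced the stress-induced luciferase reporter signal by more than about 70% of percent inhibition, limit read from the data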;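 further: 0% = tunicamycin plus vehicle and 100% = wells without tunicamycin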
UPR XBP1 act – adaptive UPR (XBP1) activation. activation, % at 20 µM. hit rate 0.33% among 330,000. CHO-XBP1 luciferase reporter, IRE1-XBP1 UPR activation, luminescence; percent of tunicamycin response, DMSO as zero. AID 463104;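 active means versus positive control, 20 µM dose yields 30% or more activation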;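 further: 100% = tunicamycin at 10 µg/mL and 0% = DMSO only wells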
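incubation = overnight seeding at 37 °C, 6 h compound treatment at 37 °C | assay system = CHO-XBP1 cells stably carrying IRE1-XBP1-driven luciferase reporter | input = 1000 cells per well | detection = luciferase luminescence | dosing = single point, 20 µM final compound, 1% DMSO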
UPR CHOP act – activators of apoptotic arm of unfolded protein response (CHOP); CHO-CHOP luciferase reporter, UPR activation, luminescence; percent of tunicamycin response over DMSO baseline; activation, % at 10 µM; hit rate 0.34% among 330,000; AID 449763;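 active means at 10 µM dose, activation of 40% or more, normalized to positive control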;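 further: 100% = tunicamycin at 10 µg/mL and 0% = DMSO alone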
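Test system: CHO-CHOP cells, stable luciferase reporter of PERK-eIF2a-CHOP signalling | Quantity: 500 CHO-CHOP cells per well | Buffer or medium: F12 plus 10% serum | Compound dosing: 10 µM single point, 0.5% DMSO | Schedule: 6 h compound treatment, 37 °C | Signal: Luciferase luminescence | Control set: Tunicamycin high control, DMSO low control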
Dynein transport – blocks dynein driven cargo transport along microtubules; 3617.4 mouse cells, GR-EGFP nuclear translocation imaging; test concentration mostly 20 µM; stimulated with dexamethasone, 1 µM; active compounds read low; hit rate 0.47% among 220,000; z-score, hits read low;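 active means plate z-score of nuclear minus cytoplasmic receptor signal below a set negative limit, without overly bright fluorescence or cell loss, cut at about -3.5 in these data, passing the limit was not always enough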;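 further: z-score of nuclear minus cytoplasmic ring GR-EGFP intensity difference per well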
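Also added: dexamethasone, 1.0 µM final. Medium: tet-free, stripped-serum medium. Detection: fixed, Hoechst-stained cells imaged at 10x for EGFP. Read-out: nuclear-to-cytoplasmic GR-EGFP distribution per well. Times: induction 48 h, compound 1 h, agonist 30 min.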
T cruzi inh – blocks replication of Trypanosoma cruzi. T. cruzi beta-gal in NIH3T3, luminescence, 90 h. hit rate 1.4% among 300,000. AID 1885. inhibition, % (concentration not given with the values);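 active means mean inhibition across valid replicates above about 55%, limit read from the data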;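 further: signal also drops with host cell toxicity which is not excluded here; 0% = plate median of DMSO wells and 100% = zero luminescence signal; higher percent means less beta-gal luminescence so fewer parasites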
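Assay system: NIH/3T3 fibroblasts plus reporter T. cruzi. Amount: NIH/3T3 cells, 5,000 per well. Buffer or medium: DMEM, 2% fetal bovine serum. Doses: compound pinned at 50 nL/well, DMSO. Schedule: ≥90 h infection period, 3 h prior cell attachment. Signal: luminescent β-galactosidase signal after 60 min lysis. Read-out: parasite load inhibition, %.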
Lmaj promast – inhibitors of Leishmania major promastigote growth. Leishmania major promastigotes, resazurin fluorescence viability. inhibition, % at 10 µM. AID 1063. hit rate 9% among 200,000; in the data active means inhibition above about 50%;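 further: promastigotes grown with compound for 44 hours at 28 °C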
CHOP confirm – confirmation of CHOP induction inhibitors; shares compounds with CHOP inh; CHO-CHOP promoter luciferase reporter, tunicamycin-induced, luminescence; inhibition, % at 10 µM; hit rate 45% among 2,100;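 active means mean of three repeat readings of reporter signal inhibition above a set limit, cut at about 70% in these data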;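 further: 0% = tunicamycin plus vehicle and 100% = wells lacking tunicamycin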
The depositor's hits bear a star; . = no result given.

SMILES | CHOP inh | UPR XBP1 act | UPR CHOP act | Dynein transport | T cruzi inh | Lmaj promast | CHOP confirm
CCN(CC)CC#CC(O)(c1ccccc1)c1ccccc1 | 3 | -1 | -2 | -0.43 | -1 | 7 | .
CC(=O)N1CCN(S(=O)(=O)c2ccc3c(c2)CCC(=O)N3)CC1 | . | -5 | 1 | . | . | . | .
Cc1cccc(C(=O)c2cnc3ccccc3c2-c2ccccc2)c1 | 102* | 1 | 0 | 0.029 | 18 | 21 | 77*
CNS(=O)(=O)c1cccc(C(=O)OCC(=O)Nc2ccc3ccccc3c2)c1 | . | 0 | 0 | . | . | . | .
O=C(NCCN1CCN(c2ccc([N+](=O)[O-])cc2)CC1)NCc1ccccc1 | . | -5 | -2 | . | 53 | . | .
O=C(Nc1ccccc1O)c1c(O)c2c([nH]c1=O)CCCC2 | 103* | 2 | 7 | 0.063 | -15 | -4 | 126*
Cn1cnc([N+](=O)[O-])c1S(=O)(=O)c1cccc(Cl)c1 | 109* | -8 | -11 | -3.3 | 26 | 65* | 110*
Fc1ccc2c(c1)Sc1ccc(Cl)cc1CC2N1CCN(CCC2OCCO2)CC1 (stereo unspecified) | . | -1 | 1 | . | 14 | . | .
COc1ccc(C)cc1N(CC(=O)NC1CCCC1)C(=O)Cn1nnc(-c2ccc(C)o2)n1 | . | -1 | 2 | . | 2 | . | .
O=C(CC1Oc2ccccc2NC1=O)NCc1ccccc1 (stereo unspecified) | 25 | -2 | -1 | 0.15 | -2 | -2 | .
Cc1cc2c([nH]c3ccccc32)c2c1OC(C)(C)C=C2 | 98* | 4 | 3 | -0.48 | 0 | . | 97*
Cc1c(Cl)c([N+](=O)[O-])nn1CCCC(=O)Nc1c(C)n(C)n(-c2ccccc2)c1=O | -18 | -1 | 0 | -0.39 | 0 | -7 | .
CC(C)(C)c1ccc(OCC(=O)N/N=C/C2CC=CCC2)cc1 (stereo unspecified) | 99* | -3 | 7 | 0.57 | -13 | -7 | 99*
Oc1ccc(/C=N/N2CCN(C3c4ccccc4-c4ccccc43)CC2)c(O)c1 | 100* | -3 | -2 | 1.2 | 7 | -3 | 112*
COc1ccc(S(=O)(=O)NNC(=O)Cc2csc(C)n2)cc1[N+](=O)[O-] | . | -3 | -1 | . | -16 | . | .
O=C(/C=C/c1cn(CC(O)CN2CCCCC2)c2ccccc12)c1ccccc1 (stereo unspecified) | -15 | . | . | -0.59 | 14 | . | .
O=C(CCC(=O)c1ccc(Br)cc1)Nc1cccc(C(F)(F)F)c1 | 108* | -3 | -1 | -0.41 | 11 | -10 | -4
CC(OC(=O)Cn1cnc2c1c(=O)n(C)c(=O)n2C)C(=O)NC(C)c1ccc(Cl)cc1Cl (stereo unspecified) | . | -2 | -1 | . | -10 | . | .
CC12CCC(=O)N1C(C(=O)Nc1cc(S(=O)(=O)N3CCCCCC3)ccc1OCC(F)(F)F)CS2 (stereo unspecified) | . | -9 | 3 | . | 38 | . | .
CCN1C=CC(=C2C(=O)c3ccccc3C2=O)C=C1 | 100* | -9 | -11 | -0.13 | -11 | 16 | 115*
COc1ccc([N+](=O)[O-])cc1NS(=O)(=O)c1ccc(Cl)c(C(=O)Nc2sc3c(c2C#N)CCCCC3)c1 | 105* | 2 | 4 | 0.0082 | -15 | -18 | 52
C=C(C)COc1ccc(-c2[nH]ncc2-c2ccccc2)c(O)c1 | 102* | 2 | -1 | 0.49 | -20 | 8 | 24
Cc1cc2cccc(C)c2nc1SCC(=O)N(C)c1nc(-c2ccccc2)cs1 | 17 | -1 | -2 | 0.79 | 18 | -3 | .
CN1CCN(NC(=O)c2cc(-c3ccccn3)nc3ccccc23)CC1 | 9 | 0 | -3 | -0.48 | . | 0 | .
Cc1cc(C)nc(NC(=O)c2c(F)c(F)c(F)c(C(=O)Nc3cc(C)cc(C)n3)c2F)c1 | . | -5 | 8 | . | -15 | . | .
Cc1ccc(NC(=O)Cn2c(O)c(N=NC(=O)c3cc4ccccc4cc3O)c3ccccc32)cc1 | 97* | . | . | -0.44 | . | -9 | -21
CN(C)c1ccc(/C=C/c2ccc3c4ccccc4ccc3[n+]2-c2ccccc2)cc1 | 108* | . | . | -0.72 | . | 100* | 123*
C=CCC(Nc1ccccc1)C12C=CC(O1)C(C(=O)OC)=C2C(=O)OC (stereo unspecified) | 112* | -12 | 35 | -1.7 | -1 | 3 | 42

Assay outcomes (PubChem)
